DAGLB inh – blocks human DAGLB lipase activity. AID 504411. inhibition, % at 5.17 µM. HEK293T DAGLB membrane lysate, EnzChek fluorogenic substrate. 340,000 tested, 0.059% active; in the data active means inhibition above about 34%
Target sequence (Q8NCG7 whole entry, looked up): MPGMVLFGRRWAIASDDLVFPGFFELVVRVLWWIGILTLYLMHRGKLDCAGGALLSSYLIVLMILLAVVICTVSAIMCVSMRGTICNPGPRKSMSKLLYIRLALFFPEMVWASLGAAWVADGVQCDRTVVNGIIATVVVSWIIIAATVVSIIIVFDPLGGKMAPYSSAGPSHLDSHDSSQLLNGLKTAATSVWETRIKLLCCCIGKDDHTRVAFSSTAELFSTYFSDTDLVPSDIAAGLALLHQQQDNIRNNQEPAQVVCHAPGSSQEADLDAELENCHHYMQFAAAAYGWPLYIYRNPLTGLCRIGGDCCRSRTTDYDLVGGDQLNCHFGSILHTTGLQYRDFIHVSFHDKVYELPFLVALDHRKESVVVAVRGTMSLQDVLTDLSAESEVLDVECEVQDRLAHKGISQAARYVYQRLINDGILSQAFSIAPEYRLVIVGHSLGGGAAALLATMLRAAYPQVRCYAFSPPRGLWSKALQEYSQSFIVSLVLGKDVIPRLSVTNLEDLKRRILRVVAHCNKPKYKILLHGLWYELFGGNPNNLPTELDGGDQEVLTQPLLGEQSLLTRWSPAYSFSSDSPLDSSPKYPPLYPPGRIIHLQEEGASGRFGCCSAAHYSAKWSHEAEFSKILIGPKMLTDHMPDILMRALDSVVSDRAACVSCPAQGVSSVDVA
MPTP inh – inhibitors of mitochondrial permeability transition pore; isolated mouse mitochondria, Ca2+ swelling absorbance, 30 min; inhibition, % at 10 µM; 360,000 tested, 1.4% active;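 active means inhibition of 50% or more, scaled per plate between neutral and stimulator controls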
TAAR1 antag – antagonists of human TAAR1 | AID 624466 | CHO RD-HGA16 TAAR1, Fluo-8 calcium fluorescence, antagonist | 360,000 tested, 1.5% active | Q96RJ0 | inhibition, % at 3 µM;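 active means inhibition above a per-plate cutoff, the mean inhibition of test compounds on that plate plus 3 SD, cut at about 49% in these data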
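System: CHO RD-HGA16 cells bearing hTAAR1. Reagent: EC80 β-phenethylamine stimulus. Schedule: seeding 17-24 h prior, 75-min 37 °C, 30-min RT dye loading. Signal: Fluo-8 intracellular calcium dye fluorescence, real-time kinetic reads. Read-out: % inhibition from peak post-agonist over basal fluorescence ratio. Benchmarks: vehicle wells and EC80 agonist wells. Replicates: n of 1.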
TAAR1 agonist – human TAAR1 agonism; AID 624467; 360,000 tested, 0.99% active; activation, % at 3 µM; CHO RD-HGA16 TAAR1, Fluo-8 calcium fluorescence; vehicle wells 0%, saturating PEA agonist 100%;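 active means activation above the mean activation of all test compounds in the run plus 3 SD, cut at about 38% in these data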
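System: CHO-derived RD-HGA16 cells with stable Gα16 and human TAAR1 / Times: 17-24 h plating, Fluo-8 75 min 37 °C, 30 min RT / Technique: calcium-sensitive Fluo-8 signal, excitation 470-495, emission 515-575 nm / Measure: % activation relative to PEA EC100 response / Benchmarks: DMSO and PEA EC100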
GPR7 antag – blocks human GPR7 receptor signaling; P48145; GPR7-expressing cells, fluorescence antagonist assay; inhibition, % at 4.4 µM; 290,000 tested, 1.1% active; AID 1861; in the data active means inhibition above about 16%, passing the limit was not always enough;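 further: cells stimulated with the agonist NPW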
MPTP counter – mitochondrial membrane potential, counter-screen | shares compounds with MPTP inh | isolated mitochondria, Rhodamine 123 fluorescence | inhibition, % at 10 µM | 5,000 tested, 78% active | AID 624504; in the data active means inhibition above about 22%
MPTP abs DR – dose response confirmation of mitochondrial permeability transition pore inhibitors. isolated mitochondria swelling, absorbance. IC50, µM. shares compounds with MPTP inh. 780 tested, 58% active; in the data active means IC50 below about 20 µM
MPTP cs DR – active in counter-screen for permeability transition pore inhibitors | shares compounds with MPTP inh | isolated mitochondria counterscreen, fluorescence read-out | IC50, µM | 780 tested, 49% active; in the data active means IC50 below about 80 µM
Large screens that a line does not name were inactive (follow-up assays come after a bar, where shown). Hits are enriched below; roughly 4% of the tested compounds scored in any of these assays.

Clc1cccc(Cl)c1CON/C=N/c1ncnc2sccc12	MPTP inh 69 | MPTP counter 41
O=C1C=CN(C2OC(CO)C(O)C2O)C(=O)C1 (stereo unspecified)	none (no result: GPR7 antag)
Cc1ccc(C(CNS(=O)(=O)c2ccc(Br)cc2)N2CCN(C)CC2)cc1 (stereo unspecified)	MPTP inh 78 (no result: GPR7 antag) | MPTP counter inactive | MPTP abs DR 13 | MPTP cs DR inactive
COc1ccc(N2CCN(c3ncnc4c3[nH]c3ccccc34)CC2)cc1	MPTP inh 79.1, TAAR1 antag 66.5 | MPTP counter 106.5
C#CCN1C[C@@]2(O)CC[C@@H](O)[C@@H](OC)[C@@H]2[C@@]1(C)[C@H](O)CC=C(C)C	none (no result: DAGLB inh, MPTP inh, GPR7 antag)
CCN(CC)c1ccc(NC(=O)c2cc(Cl)ccc2OC)cc1	MPTP inh 98.9 | MPTP counter inactive | MPTP abs DR 13.5 | MPTP cs DR inactive
CN1C(C(=O)Nc2ccc(OC(F)(F)F)cc2)=CC(c2cccs2)=NS1(=O)=O	MPTP inh 74 | MPTP counter 84
N#C/C(=C\c1ccc(Sc2nc3ccccc3[nH]2)o1)c1ccccc1	MPTP inh 93.3 | MPTP counter 83.8
Cc1cc(Br)cn2c(Cc3ccccc3C(F)(F)F)c(-c3ccco3)nc12	none (no result: DAGLB inh, MPTP inh, GPR7 antag)
O=C(c1ccccc1)c1ccc(N2CCN(C(=O)c3cccc(F)c3F)CC2)c(F)c1	none
CC12CCC3C(CCC4CC(O)CCC43C)C1CC(=O)C2 (stereo unspecified)	none (no result: DAGLB inh, GPR7 antag)
O=C(Nc1nc(-c2ccccc2)cs1)C1COc2ccccc2O1 (stereo unspecified)	none
Cc1nnc(SC(C(=O)Nc2ccc(Cl)c([N+](=O)[O-])c2)c2ccccc2)[nH]c1=O (stereo unspecified)	MPTP inh 74.0 | MPTP counter 50.5
O=C(c1ccco1)N1CCN(S(=O)(=O)c2ccc(S(=O)(=O)NC3CCCC3)cc2)CC1	none
O=C(NNc1ccccc1[N+](=O)[O-])Nc1cccc(Cl)c1	MPTP inh 83.9 | MPTP counter 85.2
CCNC(=O)C1(C)CCN(Cc2noc(-c3c(C)noc3C)n2)C1 (stereo unspecified)	none (no result: DAGLB inh, GPR7 antag)
c1ccc2c(c1)C1=NCCN1c1ccccc1-2	none (no result: GPR7 antag)
Nc1ccc2nc(SCC(=O)Nc3ccc(N4CCOCC4)c(Cl)c3)sc2c1	MPTP inh 58.2 | MPTP counter inactive | MPTP abs DR 18 | MPTP cs DR 27.6
O=C(Nc1ccc(Cl)cc1Cl)NC1CCN(S(=O)(=O)c2ccc(F)cc2)CC1	MPTP inh 95.6 | MPTP counter 89.5
Cc1nc2cc(NC(=O)Nc3ccc(Br)cc3)ccc2o1	MPTP inh 81.6 | MPTP counter 83.4
O=C(Nc1ccc2nc([C@@H]3O[C@H](CO)[C@@H](O)[C@H](O)[C@H]3O)[nH]c2c1)NC(c1ccccc1)c1ccccc1	none (no result: DAGLB inh, GPR7 antag)
C/C(=N\OC(=O)Nc1ccc(Cl)cc1)c1ncc(C(F)(F)F)cc1N1CCOCC1	MPTP inh 98.6 | MPTP counter 93.6
COC(=O)C1=C(C)N(C)C(=NCc2ccc(OC)cc2)NC1c1ccc(Cl)cc1 (stereo unspecified)	none (no result: DAGLB inh, MPTP inh, GPR7 antag)
O=C(NC(=S)Nc1ccc(CN2CCCCC2)cc1)c1cccc(OCc2ccccc2)c1	MPTP inh 84 | MPTP counter inactive | MPTP abs DR inactive | MPTP cs DR inactive
CC(C)(C)C1=CC(=O)C(=O)C(C(C)(C)C)=C1	MPTP inh 79.7 (no result: TAAR1 antag, TAAR1 agonist) | MPTP counter inactive
Cc1ccc(NC(=O)c2ccc(-c3cc(Cl)ccc3Cl)o2)c(C)c1	none (no result: DAGLB inh, GPR7 antag)
O=C(CSc1nc2ccccc2c(=O)n1-c1ccccc1)N1CCc2ccccc2C1	MPTP inh 83.8 | MPTP counter 74.7
CCCc1[nH]c2ccc(C#N)cc2c1CCC	MPTP inh 69.0 | MPTP counter 85.8
Cc1cccc(C(=O)Oc2ccc(/C=N/NC(=O)Cc3ccc([N+](=O)[O-])cc3)cc2)c1	none
CN(CC(=O)Nc1cccc(F)c1)CC(=O)Nc1ccccc1[N+](=O)[O-]	MPTP inh 78 | MPTP counter 51
Cn1nc(-c2ccccc2)cc1NC(=O)Nc1ccc(F)cc1	MPTP inh 65.6 | MPTP counter 80.7
COc1cc(F)ccc1-c1csc(C(C)(O)c2ccc(F)c(F)c2)n1 (stereo unspecified)	none (no result: DAGLB inh, GPR7 antag)
Clc1ccc2c(N/N=C/c3ccc(Br)cc3)ccnc2c1	MPTP inh 88 | MPTP counter 74
COC(=O)C[C@@H]1CC[C@H](NC(=O)Nc2cccc(F)c2)[C@@H](CO)O1	none (no result: DAGLB inh, GPR7 antag)
COc1ccc(-c2oc3c(c2C#CC(C)(C)O)C(OC)CCC3)cc1 (stereo unspecified)	none (no result: DAGLB inh, GPR7 antag)
COc1ccc(CCCNC(=O)C2Cc3c(-c4cccc(NC(C)=O)c4)ccnc3O2)cc1 (stereo unspecified)	none (no result: DAGLB inh, GPR7 antag)
CC(C)Nc1nc2nonc2nc1Nc1ccccc1	MPTP inh 91.3 | MPTP counter 80.6
CCN(CC)c1ccc(NC(=O)CSC(=O)c2ccccc2)cc1	none (no result: GPR7 antag)
CC(C)(C)NC(=O)CSc1nc2ccc(NC(=O)CSc3nnc(N)s3)cc2s1	MPTP inh 66.9 | MPTP counter 25.0
NC(=O)C1CCCN(Cc2c(C(=O)N3CCc4ccccc4C3)nc3ccc(Cl)cn23)C1 (stereo unspecified)	none
COCCOc1ccc(C(F)(F)F)cc1NC(=O)c1ccc(C)cc1	MPTP inh 58 | MPTP counter inactive | MPTP abs DR 15 | MPTP cs DR inactive
CC(C)(C)c1cccc(Cn2nnc3ccccc32)c1O	MPTP inh 82 (no result: GPR7 antag) | MPTP counter 97
CCc1ccc(/C=C\C(=O)N2CCc3ccccc3C2)cc1	MPTP inh 61 | MPTP counter 36
Cc1cc(C(C)(C)C)ccc1OCCCCN1CCCC1	MPTP inh 51 | MPTP counter inactive | MPTP abs DR 6.8 | MPTP cs DR 13
O=c1cc(N2CCN(Cc3ccccc3)CC2)[nH]c(=O)n1-c1ccc(Br)cc1	none
c1ccc(Cn2nnc3c(N4CCN(Cc5ccc6c(c5)OCO6)CC4)ncnc32)cc1	none
COc1ccc(NC(=O)C23CC4CC(C2)CC(c2ccc(C)cc2)(C4)C3)cc1	MPTP inh 60 | MPTP counter 21
CCCCNC(=O)C[C@H]1C[C@@]2(C(=O)OC)C(=C[C@H](COCc3ccccc3)O[C@@H]2C)N(CCC2=CCCCC2)C1=O	none (no result: DAGLB inh, MPTP inh, GPR7 antag)
Cc1ccc(/C=N/Nc2ccnc3cc(Cl)ccc23)c(C)c1	MPTP inh 64 | MPTP counter 92
COC(=O)c1ccc(CSc2ccccc2NC(=S)Nc2cccc(C(F)(F)F)c2)o1	MPTP inh 86 (no result: GPR7 antag) | MPTP counter 90
O=C(N/N=C1/C(=O)c2cccc3cccc1c23)c1ccc(Cl)cc1	MPTP inh 57 | MPTP counter inactive
CN(Cc1ccccc1)C(c1ccnc2ccccc12)c1nnnn1-c1ccc2c(c1)OCCO2 (stereo unspecified)	none (no result: DAGLB inh, GPR7 antag)
O=C(Nc1cc(S(=O)(=O)N2CCCCC2)ccc1O)c1ccccc1NS(=O)(=O)c1ccc(F)c(F)c1	MPTP inh 91 | MPTP counter 65

Screening results (PubChem BioAssay)
